Test results published in ChEMBL document CHEMBL2396611, “Synthesis and mechanism of hypoglycemic activity of benzothiazole derivatives” (J Med Chem, 2013).
In brackets after ≈: the same amount, converted by molar mass. Activity calls are given as the source filed them. The rule behind the calls is not given here.

What was measured:
L6 [1] = test: Activation of AMPKalpha in rat L6 cells assessed as phosphorylation at Thr172 after 4 hrs by Western blot analysis; type: cell-based
Cytochrome P450 3A4 = Cytochrome P450 3A4 (Homo sapiens, UniProt P08684); test: Inhibition of CYP3A4 (unknown origin) by luminescent based assay; type: ADME
[2] = target: 5'-AMP-activated protein kinase catalytic subunit alpha-2 (Rattus norvegicus) (UniProt Q09137); test: Activation of AMPK in rat L6 cells assessed as ACC phosphorylation at Ser79 at 25 uM after 3 hrs by Western blot analysis relative to control; type: cell-based
In short: (§1)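 Fully differentiated L6 myotubes, preincubated 3 h with or without 5 μM Compound C. Test agents: compound at 25 μM for 3 h, sorbitol 250 mM for 40 min, AICAR 4 mM for 30 min. Whole-cell lysates probed by Western blot for pSer79-ACC, ACC, pThr642-AS-160, AS-160 and α-tubulin; band densities summarized, n=3, vs respective controls.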

Mus musculus [3] = test: Toxicity in overnight fast KKAy mouse assessed as reduction of daily food intake at 30 to 75 mg/kg, sc bid for 2 days; type: organism-based; design: dose 30-75 mg/kg, route subcutaneous; conditions: in vivo, 48 h
In short: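 Hyperglycemic KKAy mice given 30 or 75 mg/kg s.c. twice daily as a suspension in sesame oil; controls received oil (150 µl). Daily food intake recorded over the 2-day treatment; n=10 per group, mean ± SEM.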

[4] = target: 5'-AMP-activated protein kinase catalytic subunit alpha-2 (Rattus norvegicus) (UniProt Q09137); test: Activation of AMPK in rat L6 cells assessed as increase of [3H]dGlc uptake at 25 uM up to 24 hrs; type: cell-based
In short: (§2)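 Fully differentiated L6 myotubes preincubated 24 h in αMEM with 2% FCS and 23.0 mmol/L D-glucose, then 4 h serum-free with 0.5% BSA. Compound or DMSO vehicle given for the indicated times or concentrations. Uptake read after 5 min at room temperature in PBS pH 7.4 with 0.1 mmol/L dGlc and 1.3 μCi/mL [3H]dGlc, by scintillation of SDS lysates. Zero-time basal rate set as 100%; n=6.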

L6 [5] = test: Activation of AMPKalpha in rat L6 cells assessed as phosphorylation at Thr172 at 50 uM after 4 hrs by Western blot analysis relative to control; type: cell-based
In short: (§3)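 L6 myotubes treated 4 h with increasing compound concentrations (5 to 150 μM) or DMSO. Whole-cell lysates immunoblotted for pThr172-AMPKα, AMPKα and α-tubulin; phosphorylation expressed relative to DMSO-treated control.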

L6 [6] = test: Activation of AMPKalpha in rat L6 cells assessed as phosphorylation at Thr172 at 100 uM after 1 hr by Western blot analysis; type: cell-based
In short: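 L6 myotubes exposed for the indicated times to test compound (100 μM in the first series; 50–150 μM in the second) or 4 mM AICAR. Whole-cell lysates immunoblotted for pThr172-AMPKα, AMPKα and α-tubulin; band densities from three independent experiments vs respective controls.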

Cytochrome P450 2D6 = Cytochrome P450 2D6 (Homo sapiens, UniProt P10635); test: Inhibition of CYP2D6 (unknown origin) by luminescent based assay; type: ADME
[7] = target: 5'-AMP-activated protein kinase catalytic subunit alpha-2 (Rattus norvegicus) (UniProt Q09137); test: Activation of AMPK in rat L6 cells assessed as increase of [3H]dGlc uptake after 5 hrs in presence of Akt/PKB inhibitor 1,3-dihydro-1-(1-((4-(6-phenyl-1Himidazo[4,5-g]quinoxalin-7-yl)phenyl)methyl)-4-piperidinyl)-2H-benzimidazol-2-one trifluoroacetate salt hydrate; type: cell-based
In short: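 Myotubes treated with compound, insulin or vehicle in the absence or presence of 100 nM wortmannin or 100 nM Akt/PKB inhibitor, each added 30 min before compound or insulin. Compound C 5 μM was added 5 h before the uptake assay. Rate then measured by the standard 5-min [3H]dGlc uptake assay.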

Mus musculus [8] = test: Antidiabetic activity in KKAy mouse assessed as reduction of blood glucose level at 30 to 75 mg/kg, sc bid for 4 days measured on day 1 relative to control; type: functional; design: scale not given: the % may be the effect or the level left; conditions: dose mg/kg 30-75; route subcutaneous
In short: (§4)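 Hyperglycemic KKAy mice injected s.c. twice daily for 4 days with compound at 30 or 75 mg/kg suspended in sesame oil; controls received sesame oil (150 µl). Blood glucose measured at the indicated times, with day-zero levels taken as 100%. n=10 per group, mean ± SEM, compared with oil-treated group.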

[9] = target: 5'-AMP-activated protein kinase catalytic subunit alpha-2 (Rattus norvegicus) (UniProt Q09137); test: Activation of AMPK in rat L6 cells assessed as increase of [3H]dGlc uptake at 10 to 200 uM; type: cell-based; conditions: TDE = time-dependent effect; in short: as §2
L6 [10] = test: Cytotoxicity against rat L6 cells assessed as cell viability at 25 to 200 uM after 24 hrs by MTT assay; type: cell-based; conditions: l6, 24 h
L6 [11] = test: Activation of AMPKalpha in rat L6 cells assessed as phosphorylation at Thr172 at 150 uM after 4 hrs by Western blot analysis relative to control; type: cell-based; in short: as §3
[12] = Intrinsic clearance in BALB/c mouse liver microsomes at 2 uM; type: ADME, Microsome; conditions: read-out: CLH
L6 [13] = test: Activation of AMPKalpha in rat L6 cells assessed as phosphorylation at Thr172 at 25 uM after 4 hrs by Western blot analysis relative to control; type: cell-based; in short: as §3
[14] = target: 5'-AMP-activated protein kinase catalytic subunit alpha-2 (Rattus norvegicus) (UniProt Q09137); test: Activation of AMPK in rat L6 cells assessed as AS-160 phosphorylation at Thr642 at 250 mM after 40 mins by Western blot analysis relative to control; type: cell-based; in short: as §1
Mus musculus [15] = test: Antidiabetic activity in KKAy mouse assessed as reduction of blood glucose level at 30 to 75 mg/kg, sc bid for 4 days measured on day 3 relative to control; type: functional; design: scale not given: the % may be the effect or the level left; conditions: dose mg/kg 30-75; route subcutaneous; in short: as §4
Mus musculus [16] = test: Antidiabetic activity in KKAy mouse assessed as reduction of blood glucose level at 30 to 75 mg/kg, sc bid for 4 days measured on day 2 relative to control; type: functional; design: scale not given: the % may be the effect or the level left; conditions: dose mg/kg 30-75; route subcutaneous; in short: as §4
L6 [17] = test: Increase of [3H]dGlc uptake in rat L6 cells after 5 hrs in presence of AMPK inhibitor compound C; type: functional, cell-based
In short: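 Differentiated L6 myotubes held 24 h in αMEM with 2% FCS and 23.0 mM D-glucose, then serum-free medium with 0.5% BSA for 4 h. Compound C (5 µM) added 5 h before the uptake assay, alongside 25 µM test agent. Cells rinsed in PBS, then given 0.1 mM dGlc with 1.3 µCi/mL [3H]dGlc in PBS pH 7.4 for 5 min at room temperature. Lysed in 0.1% SDS and counted by scintillation; n=6.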

[18] = Lipophilicity, log P of the compound; type: physicochemical; conditions: octanol/water
[19] = Solubility of the compound in water; type: physicochemical; conditions: buffer
[20] = target: 5'-AMP-activated protein kinase catalytic subunit alpha-2 (Rattus norvegicus) (UniProt Q09137); test: Activation of AMPK in rat L6 cells assessed as AS-160 phosphorylation at Thr642 after 30 mins by Western blot analysis relative to control
[21] = target: 5'-AMP-activated protein kinase catalytic subunit alpha-2 (Rattus norvegicus) (UniProt Q09137); test: Activation of AMPK in rat L6 cells assessed as ACC phosphorylation at Ser79 at 250 mM after 40 mins by Western blot analysis relative to control; type: cell-based; in short: as §1
[22] = target: 5'-AMP-activated protein kinase catalytic subunit alpha-2 (Rattus norvegicus) (UniProt Q09137); test: Activation of AMPK in rat L6 cells assessed as AS-160 phosphorylation at Thr642 at 25 uM after 3 hrs by Western blot analysis relative to control; type: cell-based; in short: as §1

5'-AMP-activated protein kinase catalytic subunit alpha-2 (Rattus norvegicus), sequence (Q09137 whole entry): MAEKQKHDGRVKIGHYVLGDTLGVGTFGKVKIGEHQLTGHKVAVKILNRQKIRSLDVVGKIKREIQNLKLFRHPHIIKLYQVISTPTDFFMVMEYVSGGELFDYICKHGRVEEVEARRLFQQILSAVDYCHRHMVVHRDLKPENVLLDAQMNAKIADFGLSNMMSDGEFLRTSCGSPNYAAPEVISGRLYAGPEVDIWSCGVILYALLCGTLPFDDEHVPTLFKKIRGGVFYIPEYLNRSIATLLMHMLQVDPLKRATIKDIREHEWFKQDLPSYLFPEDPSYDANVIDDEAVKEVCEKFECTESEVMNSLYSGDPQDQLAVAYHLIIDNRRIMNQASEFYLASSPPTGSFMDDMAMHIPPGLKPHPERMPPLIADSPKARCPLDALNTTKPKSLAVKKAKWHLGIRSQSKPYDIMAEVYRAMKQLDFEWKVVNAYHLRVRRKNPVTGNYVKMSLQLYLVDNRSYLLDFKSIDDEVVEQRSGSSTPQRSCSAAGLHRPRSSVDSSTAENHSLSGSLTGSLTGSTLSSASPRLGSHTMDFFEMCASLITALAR
Cytochrome P450 2D6, sequence (P10635 whole entry): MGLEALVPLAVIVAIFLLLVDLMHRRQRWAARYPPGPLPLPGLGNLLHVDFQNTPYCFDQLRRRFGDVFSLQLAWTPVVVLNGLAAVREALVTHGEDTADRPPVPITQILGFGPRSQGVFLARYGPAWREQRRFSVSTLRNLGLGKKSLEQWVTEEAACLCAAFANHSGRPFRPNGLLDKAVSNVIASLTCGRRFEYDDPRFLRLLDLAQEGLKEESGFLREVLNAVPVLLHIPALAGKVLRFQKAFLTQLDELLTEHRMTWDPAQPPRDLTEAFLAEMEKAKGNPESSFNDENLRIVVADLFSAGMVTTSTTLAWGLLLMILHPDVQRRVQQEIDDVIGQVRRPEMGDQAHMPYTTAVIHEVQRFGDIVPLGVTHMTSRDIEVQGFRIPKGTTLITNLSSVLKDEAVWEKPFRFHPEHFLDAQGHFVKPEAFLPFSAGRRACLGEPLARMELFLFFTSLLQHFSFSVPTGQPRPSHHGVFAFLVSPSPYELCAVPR
Cytochrome P450 3A4, sequence (P08684 whole entry): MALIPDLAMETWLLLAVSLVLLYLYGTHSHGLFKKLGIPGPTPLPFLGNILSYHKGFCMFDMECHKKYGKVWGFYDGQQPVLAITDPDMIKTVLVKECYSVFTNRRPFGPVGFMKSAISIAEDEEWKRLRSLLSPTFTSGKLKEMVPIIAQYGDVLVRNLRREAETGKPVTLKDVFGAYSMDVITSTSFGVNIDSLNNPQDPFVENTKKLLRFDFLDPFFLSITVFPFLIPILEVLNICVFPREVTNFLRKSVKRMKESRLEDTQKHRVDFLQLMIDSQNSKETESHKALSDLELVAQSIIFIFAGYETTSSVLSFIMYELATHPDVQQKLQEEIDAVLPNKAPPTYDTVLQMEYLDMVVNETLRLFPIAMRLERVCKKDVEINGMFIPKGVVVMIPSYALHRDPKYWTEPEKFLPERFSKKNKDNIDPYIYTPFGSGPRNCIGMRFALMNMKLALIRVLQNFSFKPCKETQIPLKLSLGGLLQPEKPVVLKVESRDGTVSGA

- inhibition (INH) (Cytochrome P450 3A4): 77.1%
- fold change (FC) [2]: 1.75
- Activity [4]: Active
- inhibition (INH) (Cytochrome P450 2D6): 64.4%
- Activity [7]: Active
- Activity [9]: tde
- microsomal CLint at 2 µM [12]: 692 µL/min/mg
- fold change (FC) [14]: 1.55
- logP [18]: 4.34
- solubility [19]: 12.1 µM (≈ 4.33 µg/mL)
- fold change (FC) [20]: 1.62
- fold change (FC) [21]: 2.56
- fold change (FC) [22]: 1.09
Compound: CCOc1ccc2nc(SCc3nc4ccccc4s3)sc2c1
- Activity (L6 [1]): Dose-dependent effect
- Activity (Mus musculus [3]): Non-toxic
- fold change (FC) (L6 [5]): 6
- Activity (L6 [6]): Active
- Activity (Mus musculus [8]): 30%
- Activity (L6 [10]): Non-toxic
- fold change (FC) (L6 [11]): 7.6
- fold change (FC) (L6 [13]): 6.8
- Activity (Mus musculus [15]): 50%
- Activity (Mus musculus [16]): 45%
- Activity (L6 [17]): inactive
